Reference: ChEMBL document CHEMBL1671645, “Pharmacokinetics and absorption of posaconazole oral suspension under various gastric conditions in healthy volunteers” (Antimicrob Agents Chemother, 2009)

Legend:
[1] = Half life in healthy human at 400 mg BID, po administered as suspension for 7 days coadministered with nutritional supplement; type: ADME, organism-based; settings: in vivo
Method in brief: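 Healthy volunteers given oral suspension (40 mg/ml) for 7 days, fasted or with nutritional supplement (Boost); four-way crossover, 14–21-day washout, nonfat snacks ≤800 cal/day allowed. On day 7 only the morning dose was given; plasma sampled predose to 168 h after it. LC-MS/MS (LLOQ 5.00 ng/ml). t1/2 = ln(2)/K from log-linear terminal slope; Tmax as median.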

Homo sapiens [2] = assay: Toxicity in healthy human assessed as dizziness at 400 mg administered as single dose suspension coadministered with nutritional supplement and 10 mg metoclopramide; type: organism-based; settings: in vivo
Method in brief: (§1)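 Three-way randomized crossover in 13 healthy volunteers with a 7- to 10-day washout. Each period was one 400-mg oral posaconazole suspension dose with a nutritional supplement. Metoclopramide 10 mg was given orally three times daily on the day before and the day of dosing; loperamide was a single 4 mg. Safety was assessed from adverse events, tabulated by body system and severity per treatment.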

[3] = Cmax in fasted healthy human plasma at 400 mg administered as single dose suspension; type: ADME, organism-based; parameters: dose 400 mg
Homo sapiens [4] = assay: Toxicity in healthy human assessed as asthenia at 200 mg QID, po administered as suspension for 7 days coadministered with nutritional supplement; type: organism-based; settings: in vivo, 168 h
Method in brief: (§2)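 Healthy volunteers monitored for adverse events, vital signs, clinical laboratory values and 12-lead ECG. Adverse events tabulated by body system or organ class and severity and summarized by treatment across the crossover regimens.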

[5] = Tmax in fasted healthy human at 400 mg administered as single dose suspension coadministered with proton pump inhibitor; type: ADME, organism-based; settings: in vivo
Method in brief: (§3)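 Single oral suspension dose in fasting healthy volunteers, alone, with 12 oz ginger ale, after esomeprazole 40 mg once each morning days −2 to 1, or both; four-way crossover, 7–10-day washout. EDTA plasma 0–168 h. LC-MS/MS (LLOQ 5.00 ng/ml). t1/2 = ln(2)/K from terminal log-linear regression; Tmax median.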

Homo sapiens [6] = assay: Toxicity in healthy human assessed as headache at 200 mg QID, po administered as suspension for 7 days; type: organism-based; settings: in vivo, 168 h
Method in brief: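 Healthy volunteers (n = 12) took oral posaconazole suspension (40 mg/ml) for 7 days in a four-way randomized crossover with a 14- to 21-day washout. Subjects stayed fasted throughout, with nonfat snacks up to 800 cal/day allowed. Where given, Boost was taken with each dose. Safety covered adverse events, vital signs, clinical labs and 12-lead ECG, with AEs tabulated by body system and severity per treatment.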

Homo sapiens [7] = assay: Toxicity in healthy human assessed as asthenia at 200 mg QID, po administered as suspension for 7 days; type: organism-based; settings: in vivo, 168 h; method in brief: as §2
Homo sapiens [8] = assay: Toxicity in healthy human assessed as adverse events at 400 mg administered as single dose suspension after consumption of high fat meal; type: organism-based; settings: in vivo; method in brief: as §2
[9] = Apparent total body clearance in fasted healthy human at 400 mg administered as single dose suspension coadministered with acidic carbonated beverage and proton pump inhibitor; type: ADME, organism-based; settings: in vivo
Method in brief: (§4)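 This was a four-way crossover in 12 healthy subjects with 7–10 day washouts. Each took one fasting 400 mg oral suspension dose, with 12 oz ginger ale and/or esomeprazole 40 mg once each morning on days −2 to 1, with dosing on day 1. Plasma was sampled 0–168 h and measured by LC-MS/MS (LLOQ 5.00 ng/ml). Analysis was noncompartmental, with CL/F = dose/AUC_I and V/F = (CL/F)/K.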

Homo sapiens [10] = assay: Toxicity in healthy human assessed as dizziness at 400 mg administered as single dose suspension coadministered with nutritional supplement and 4 mg loperamide as two 2 mg tablets; type: organism-based; settings: in vivo; method in brief: as §1
[11] = Tmax in fasted healthy human at 400 mg administered as single dose suspension; type: ADME, organism-based; settings: in vivo; method in brief: as §3
[12] = Cmax in fasted healthy human plasma at 400 mg administered as single dose suspension coadministered with proton pump inhibitor; type: ADME, organism-based; parameters: dose 400 mg; method in brief: as §4
[13] = Apparent total body clearance in healthy human at 400 mg administered as single dose suspension coadministered with nutritional supplement and 10 mg metoclopramide; type: ADME, organism-based; settings: in vivo, po
Method in brief: (§5)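 A three-way crossover in 13 healthy subjects gave one 400 mg oral suspension dose with a nutritional supplement, either alone, with metoclopramide 10 mg orally three times daily on the day before and the day of dosing, or with a single 4 mg dose of loperamide. Plasma was taken 0–168 h for LC-MS/MS. Analysis was noncompartmental.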

[14] = Cmax in healthy human plasma at 400 mg administered as single dose suspension coadministered with nutritional supplement; type: ADME, organism-based; parameters: dose 400 mg; method in brief: as §5
[15] = Apparent volume of distribution in fasted healthy human at 400 mg administered as single dose suspension coadministered with proton pump inhibitor; type: ADME, organism-based; settings: in vivo, read-out: Vc/F; method in brief: as §4
[16] = AUC in healthy human at 400 mg administered as single dose suspension coadministered with nutritional supplement; type: ADME, organism-based; settings: plasma; method in brief: as §5
Homo sapiens [17] = assay: Toxicity in healthy human assessed as fatigue at 400 mg administered as single dose suspension coadministered with nutritional supplement and 4 mg loperamide as two 2 mg tablets; type: organism-based; settings: in vivo; method in brief: as §1
Homo sapiens [18] = assay: Toxicity in healthy human assessed as adverse events at 400 mg administered as single dose suspension coadministered with acidic carbonated beverage; type: organism-based; settings: in vivo; method in brief: as §2

Structure (SMILES): CC[C@@H]([C@H](C)O)n1ncn(-c2ccc(N3CCN(c4ccc(OC[C@@H]5CO[C@@](Cn6cncn6)(c6ccc(F)cc6F)C5)cc4)CC3)cc2)c1=O [POSACONAZOLE]
- half-life [1]: 29.5 h
- Activity (Homo sapiens [2]): 15%
- Cmax [3]: 151 ng/mL
- Activity (Homo sapiens [4]): 25%
- Tmax [5]: 6 h
- Activity (Homo sapiens [6]): 25%
- Activity (Homo sapiens [7]): 25%
- Activity (Homo sapiens [8]): 25%
- CL/F [9]: 1620 mL/min
- Activity (Homo sapiens [10]): 15%
- Tmax [11]: 5 h
- Cmax [12]: 76.7 ng/mL
- CL/F [13]: 993 mL/min
- Cmax [14]: 303 ng/mL
- Vd/F [15]: 4350 L
- AUC [16]: 8960 ng·h/mL
- Activity (Homo sapiens [17]): 15%
- Activity (Homo sapiens [18]): 25%
